This note sets out measurements from ChEMBL document CHEMBL2434950 (Eur J Med Chem, 2013).

≈ marks a conversion by molar mass, not a printed value.

In data set [1] the test system is Toxoplasma gondii. The data set can be described thus: Antiparasitic activity against Toxoplasma gondii tachyzoites by fluorescence assay. The format is functional. Particulars: read-out: ED50 (the source's name). The gist of the method:
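Red fluorescent protein-expressing tachyzoites were filtered (3 µm) and needle-passed, then seeded at 4×10^4/well onto confluent hTERT monolayers in DMEM-HG with 1% FBS, 2 mM glutamine and 1 mM pyruvate, at 37 °C. Drugs were serially diluted in the same medium. Plates were read daily from the bottom (ex 544/em 590 nm). EC50 came from the fit I = Imax·C/(EC50 + C), Imax 100%. Three experiments, each in triplicate.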

Data set [2] can be described thus: Cytotoxicity against african green monkey Vero cells by Alamar blue assay. In kind it is cell-based. Particulars: chlorocebus sabaeus, read-out: ED50 (the source's name). (Alamar Blue is a resazurin reagent that responds to reducing activity.)
In data set [3] the test system is Trypanosoma cruzi. The data set can be described thus: Antiparasitic activity against Trypanosoma cruzi amastigotes after 3 days by fluorescence assay. In kind it is functional. Particulars: 72 h, read-out: ED50 (the source's name). Summed up:
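Gamma-irradiated (2000 Rads) Vero cells, 3.4×10^4/well in RPMI with 10% FBS, were kept overnight at 35 °C, 7% CO2. […] Serial dilutions were added at 5 concentrations up to 20 or 25 µM, each in quadruplicate, with a benznidazole control. Fluorescence was read at day 3, and IC50 was derived by non-linear regression.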

Data set [4] has as its system Trypanosoma cruzi. Nature of the data set: Ratio of compound ED50 to WC-9 ED50 for Trypanosoma cruzi amastigotes after 3 days by fluorescence assay. The format is functional.
Data set [5] relates to Toxoplasma gondii. Nature of the data set: Antiparasitic activity against Toxoplasma gondii tachyzoites at 10 uM by fluorescence assay. In kind it is functional.
In data set [6] the test system is Trypanosoma cruzi. Nature of the data set: Antiparasitic activity against Trypanosoma cruzi EP epimastigotes. The format is functional.
A short description of data set [7]: Non-competitive inhibition of mitochondrial Trypanosoma cruzi SQS.
Data set [8] is described as follows: Non-competitive inhibition of glycosomal Trypanosoma cruzi SQS.

Turning to `O=C1C(O)=C([C@H]2CC[C@H](c3ccc(Cl)cc3)CC2)C(=O)c2ccccc21` [ATOVAQUONE], the EC50 in the data set on Toxoplasma gondii [1] is 0.032 µM.

For `COc1ccc(Oc2cccc(OCCSC#N)c2)cc1`, the CC50 in data set [2] was greater than 50 µM. Further, the EC50 stood at 2.93 µM in the data set on Toxoplasma gondii [1] and 10.1 µM in the data set with Trypanosoma cruzi [3].

`COc1cccc(Oc2ccc(OCCSC#N)cc2)c1`: the CC50 in data set [2] was greater than 50 µM. In addition, the EC50 in the data set with Toxoplasma gondii [1] worked out at 6.7 µM; in the data set on Trypanosoma cruzi [3] it was 4.5 µM.

As for `N#CSCCOc1ccc(Oc2cccc([N+](=O)[O-])c2)cc1`, the Ratio ED50 in the data set on Trypanosoma cruzi [4] came to 1.04. Further, the CC50 in data set [2] is greater than 50 µM. The EC50 in the data set on Toxoplasma gondii [1] was 2.03 µM; in the data set with Trypanosoma cruzi [3], 5.2 µM.

Consider `N#CSCCOc1ccc(Oc2cccnc2)cc1`, for which the CC50 in data set [2] is greater than 50 µM. Moreover, the figures for the EC50 in the data set with Toxoplasma gondii [1] and with Trypanosoma cruzi [3] were 7.5 µM and 7.4 µM, respectively.

Take `O=C(Cn1ccnc1[N+](=O)[O-])NCc1ccccc1` [BENZNIDAZOLE]: the EC50 with Trypanosoma cruzi [3] stood at 1.75 µM.

As for `N#CSCCOc1cccc(Oc2ccccc2)c1`, the CC50 in data set [2] was greater than 50 µM. Moreover, the figures for the EC50 with Toxoplasma gondii [1] and with Trypanosoma cruzi [3] were 3.95 µM and 11.2 µM, respectively.

As to `c1cncc(Oc2ccc(OCCOC3CCCCO3)cc2)c1` (stereo not given), the Activity in the data set on Toxoplasma gondii [5] is on record as 3.25%. Besides, the CC50 in data set [2] is greater than 50 µM. Moreover, the EC50 in the data set with Trypanosoma cruzi [3] is greater than 10 µM.

Consider `COc1ccc(Oc2ccc(OCCSC#N)cc2)cc1`, for which the CC50 in data set [2] was greater than 100 µM. The EC50 in the data set with Toxoplasma gondii [1] was determined as 3.81 µM; in the data set on Trypanosoma cruzi [3], 6.1 µM.

As to `O=[N+]([O-])c1cccc(Oc2ccc(OCCOC3CCCCO3)cc2)c1` (stereo not given), the CC50 in data set [2] is greater than 50 µM. Moreover, the EC50 is 3.28 µM in the data set with Toxoplasma gondii [1] and greater than 10 µM in the data set with Trypanosoma cruzi [3].

Turning to `N#CSCCOc1ccc(Oc2ccccc2)cc1`, in the data set with Trypanosoma cruzi [6], the MIC – broadly, the lowest concentration found to suppress growth – stood at 1 µM (≈ 0.271 µg/mL). The values for the IC50 in data set [7] and in data set [8] were 0.129 µM and 0.088 µM, respectively. For the same compound, the Ki – broadly, a measure of affinity in units of concentration, obtained from inhibition or displacement – in data set [7] was determined as 0.129 µM; in data set [8] it was 0.088 µM. The CC50 in data set [2] was greater than 50 µM. The EC50 in the data set with Toxoplasma gondii [1] is 4.8 µM; with Trypanosoma cruzi [3] it was 5 µM.
